From ChEMBL document CHEMBL6115053, “Optimization and Characterization of N-Acetamide Indoles as Antimalarials That Target PfATP4” (J Med Chem, 2025)
≈ marks a conversion by molar mass, not a printed value. Calls of active or inactive are those of the source. The rule behind the calls is not given here.

What was measured:
[1] = test system: Plasmodium berghei; test: Antimalarial activity against Plasmodium berghei ANKA infected in female BALB/c mouse assessed as parasitemia at 30 mg/kg, po measured for 2 to 72 hrs post infection by Giemsa staining based light microscopy; format: functional; conditions: time 2-72 hrs
[2] = test system: Plasmodium berghei; test: Antimalarial activity against Plasmodium berghei ANKA infected in female BALB/c mouse assessed as reduction in parasitemia at 30 mg/kg, po measured for 2 to 72 hrs post infection by Giemsa staining based light microscopy; format: functional; set-up: scale not given: the % may be the effect or the level left; conditions: time 2-72 hrs
[3] = test system: Plasmodium falciparum; test: Antiplasmodial activity against multidrug-resistant Plasmodium falciparum Dd2 harboring plasmodium falciparum ATP4 I398F/P990R/D1247Y mutant by SYBR green staining based analysis; format: functional, organism-based
[4] = test system: Plasmodium falciparum; test: Antiplasmodial activity against Plasmodium falciparum 3D7 infected in human […] cells incubated for 72 hrs; format: functional, organism-based; conditions: 3D7, 72 h
[5] = test system: Plasmodium falciparum; test: Antiplasmodial activity against W454-resistant population 1 Plasmodium falciparum 3D7 harboring Plasmodium falciparum ATP4 L928F mutant by LDH assay; format: functional, organism-based
[6] = test system: Plasmodium falciparum; test: Antiplasmodial activity against multidrug-resistant Plasmodium falciparum Dd2 harboring plasmodium falciparum ATP4 G358S mutant by SYBR green staining based analysis; format: functional, organism-based
[7] = test system: Plasmodium falciparum; test: Antiplasmodial activity against W454-resistant population 2 Plasmodium falciparum 3D7 harboring Plasmodium falciparum ATP4 L928F mutant by LDH assay; format: functional, organism-based
[8] = test system: Plasmodium falciparum; test: Antiplasmodial activity against W454-resistant population 3 Plasmodium falciparum 3D7 harboring Plasmodium falciparum ATP4 L928F mutant by LDH assay; format: functional, organism-based
[9] = test system: Plasmodium falciparum; test: Antiplasmodial activity against Plasmodium falciparum 3D7 infected in RBC assessed as reduction in extracellular parasite growth at 0.7 µM measured for 8 hrs by Giemsa-staining based microscopic analysis; set-up: scale not given: the % may be the effect or the level left
[10] = test system: Plasmodium falciparum; test: Antiplasmodial activity against Plasmodium falciparum 3D7 harboring Plasmodium falciparum ATP4 […] mutant by SYBR green staining based flow cytometry analysis; format: functional, organism-based
[11] = test system: Plasmodium falciparum; test: Antiplasmodial activity against N-(2,6-difluorophenyl)-2-(6-(5-methyl-1,3,4-oxadiazol-2-yl)-1H-indol-1-yl)acetamide-resistant Plasmodium falciparum Dd2 harboring plasmodium falciparum ATP4 D425E mutant by SYBR green staining based analysis; format: functional, organism-based
[12] = test system: Plasmodium falciparum; test: Antimalarial activity against Plasmodium falciparum NF54 infected assessed as inhibition of male gamete formation incubated for 48 hrs by automated bright field microscopic analysis; format: functional, organism-based; conditions: NF54, 48 h
[13] = Metabolic stability in human liver microsome assessed as intrinsic clearance; format: ADME; conditions: microsomes
[14] = test system: Plasmodium falciparum; test: Antiplasmodial activity against Plasmodium falciparum Dd2-B2 assessed as reduction in recrudescence measured for 42 days by flow cytometry; format: functional, organism-based; conditions: time 42.0 day
[15] = test system: Plasmodium falciparum; test: Antiplasmodial activity against Plasmodium falciparum 3D7 infected in RBC assessed as reduction in parasite growth measured for 8 hrs by Giemsa-staining based microscopic analysis; format: functional, organism-based
Procedure, shortened: (§1)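 Giemsa-stained thin smears were read at 8 h and the percentages of extracellular and intracellular parasites counted, compared with untreated parasites at 0 h.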

[16] = test system: Plasmodium falciparum; test: Antiplasmodial activity against asexual Plasmodium falciparum 3D7 infected in human […] cells assessed as reduction in parasite growth measured for 72 hrs by LDH assay; format: functional, organism-based; conditions: 3D7, 72 h
[17] = test system: Plasmodium falciparum; test: Antiplasmodial activity against Plasmodium falciparum Dd2-B2 assessed as parasite clearance at 3 times IC90 incubated for 5 days; format: functional, organism-based; conditions: time 5.0 day
[18] = test system: Plasmodium falciparum; test: Antiplasmodial activity against Plasmodium falciparum 3D7 infected in RBC assessed as reduction in extracellular parasite growth at 0.03 uM measured for 8 hrs by Giemsa-staining based microscopic analysis; format: functional; set-up: scale not given: the % may be the effect or the level left; procedure, shortened: as §1
[19] = test system: Plasmodium falciparum; test: Antiplasmodial activity against Plasmodium falciparum Dd2-B2; format: functional, organism-based
[20] = Lipophilicity, logD of compound at pH 7.4 by shake-flask method; format: physicochemical; conditions: buffer
[21] = Metabolic stability in mouse liver microsome assessed as intrinsic clearance; format: ADME; conditions: microsomes
[22] = Metabolic stability in rat hepatocyte […] assessed as intrinsic clearance measured per 10^6 cells; format: ADME, cell-based; conditions: hepatocytes
[23] = test system: Plasmodium falciparum; test: Antiplasmodial activity against N-(2,6-difluorophenyl)-2-(6-(5-methyl-1,3,4-oxadiazol-2-yl)-1H-indol-1-yl)acetamide-resistant Plasmodium falciparum Dd2 harboring plasmodium falciparum ATP4 F156L mutant by SYBR green staining based analysis; format: functional, organism-based
[24] = Aqueous solubility in PBS buffer at pH 7.4; format: physicochemical
[25] = test system: Plasmodium falciparum; test: Antimalarial activity against Plasmodium falciparum NF54 infected assessed as inhibition of female gamete formation incubated for 48 hrs by automated bright field microscopic analysis; format: functional, organism-based; conditions: NF54, 48 h
[26] = test system: Plasmodium falciparum; test: Antiplasmodial activity against asexual blood stage Plasmodium falciparum Dd2-B2 assessed as parasite recrudescence by measuring minimum inoculum of resistance measured for 40 days by flow cytometry; format: functional; conditions: time 40 day
[27] = test system: Plasmodium falciparum; test: Antiplasmodial activity against N-(2,6-difluorophenyl)-2-(6-(5-methyl-1,3,4-oxadiazol-2-yl)-1H-indol-1-yl)acetamide-resistant Plasmodium falciparum Dd2 harbouring ATP4 genome with 2.8 fold CNV by SYBR green staining based analysis; format: functional, organism-based
[28] = test system: Plasmodium falciparum; test: Antiplasmodial activity against Plasmodium falciparum Dd2-B2 assessed as parasite clearance at 3 times IC90 incubated for 42 days by flow cytometry analysis; format: functional, organism-based; conditions: time 42.0 day
[29] = test system: HepG2; test: Cytotoxicity against human HepG2 cells assessed as inhibition of cell growth incubated for 48 hrs by celltiterglo assay; format: toxicity, cell-based; conditions: hepg2, 48 h

C[C@@H]1CC[C@H]2[C@@H](C)C(=O)O[C@@H]3O[C@@]4(C)CC[C@@H]1[C@]32OO4 [ARTEMISININ]
Activity [1]: 2.6% | Activity [2]: 92.4%

N#Cc1cc(NC(=O)[C@H]2c3ccccc3C(=O)N(CC(F)(F)F)[C@@H]2c2cccnc2)ccc1F [SJ-733]
EC50 [3]: 95 nM | EC50 [4]: 61 nM | EC50 [5]: 579 nM | EC50 [6]: > 10000 nM | EC50 [7]: 537 nM | EC50 [8]: 533 nM | Activity [9]: ~24%

COc1cc(NC(=O)Cn2ccc3cc(F)c(-c4cnn(C)c4)cc32)cc(OC)c1OC
Activity [10]: Active | EC50 [3]: 10 nM | EC50 [11]: 19 nM | EC50 [12]: 190 nM | intrinsic clearance (CLint) [13]: 69 µL/min/mg | EC50 [4]: 4 nM | Activity [14]: Active | EC50 [5]: 47 nM | Activity [15]: Active | EC50 [6]: 42 nM | EC50 [16]: 7 nM | Activity [17]: Active | Activity [18]: ~24% | IC50 [19]: 17.3 nM | logD [20]: 3.2 | intrinsic clearance (CLint) [21]: 90 µL/min/mg | intrinsic clearance (CLint) [22]: 1.9 uL/min/10^6 cells | EC50 [23]: 40 nM | solubility kinetic [24]: 2.7 µM (≈ 1.18 µg/mL) | EC50 [25]: 180 nM | log10MIR [26]: 8.7 | EC50 [27]: 23 nM | EC50 [7]: 44 nM | EC50 [8]: 44 nM | Activity [28]: Active | CC50 [29]: > 40000 nM
